According to ChEMBL document CHEMBL4000215, “A structure-guided optimization of pyrido[2,3-d]pyrimidin-7-ones as selective inhibitors of EGFRL858R/T790M mutant with improved pharmacokinetic properties” (Eur J Med Chem, 2017):

Tests used:
NCI-H1975 = assay: Antiproliferative activity against human NCI-H1975 cells harboring EGFR L858R/T790M double mutant after 72 hrs by SRB assay; type: functional, cell-based; conditions: NCI-H1975, 72 h
Summary of the method: (§1)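 Cells were cultured in RPMI 1640 with 10% FBS and 1% penicillin-streptomycin at 37 °C in 5% CO2, and their EGFR gene was sequenced before use. They were exposed to a range of compound concentrations for 72 h, and growth was read by sulforhodamine B staining. IC50 came from non-linear regression with a sigmoidal dose-response model.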

A-431 = assay: Antiproliferative activity against human A431 cells harboring wild type EGFR after 72 hrs by SRB assay; type: cell-based; conditions: A-431, 72 h; summary of the method: as §1
[1] = Cmax in Sprague-Dawley rat at 5 mg/kg, iv by LC-MS/MS analysis; type: ADME, organism-based; set-up: dose 5 mg/kg, route intravenous; conditions: in vivo
Summary of the method: (§2)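 Male Sprague-Dawley rats (180-300 g, n = 3 per route) were given a single dose, either 5 mg/kg iv or 25 mg/kg by oral gavage. Vehicle was 5% DMSO, 40% PEG400 and saline. Orbital sinus blood (0.2 mL) was taken into heparinized tubes at 0 min to 24 h. Plasma was stored at -80 °C and assayed by LC-MS/MS, and PK parameters were then calculated.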

[2] = (§3) Apparent clearance in Sprague-Dawley rat at 5 mg/kg, iv by LC-MS/MS analysis; type: ADME, organism-based; conditions: Sprague-Dawley, in vivo, read-out: CL(app) (converted); summary of the method: as §2
[3] = Cmax in Sprague-Dawley rat at 25 mg/kg administered via oral gavage by LC-MS/MS analysis; type: ADME, organism-based; set-up: dose 25 mg/kg, route oral; conditions: in vivo; summary of the method: as §2
[4] = Oral bioavailability in Sprague-Dawley rat at 25 mg/kg administered via gavage by LC-MS/MS analysis; type: ADME, organism-based; conditions: in vivo; summary of the method: as §2
[5] = AUC (0 to infinity) in Sprague-Dawley rat at 25 mg/kg administered via oral gavage by LC-MS/MS analysis; type: ADME, organism-based; set-up: dose 25 mg/kg, route oral, time infinity; conditions: in vivo; summary of the method: as §2
[6] = Tmax in Sprague-Dawley rat at 25 mg/kg administered via oral gavage by LC-MS/MS analysis; type: ADME, organism-based; conditions: in vivo; summary of the method: as §2
[7] = (§4) AUC (0 to infinity) in Sprague-Dawley rat at 5 mg/kg, iv by LC-MS/MS analysis; type: ADME, organism-based; set-up: dose 5 mg/kg, time infinity, route intravenous; conditions: Sprague-Dawley, in vivo; summary of the method: as §2
[8] = target: T1, Epidermal growth factor receptor (Homo sapiens, UniProt P00533); assay: Inhibition of N-terminal 6His/TEV protease cleavage site-tagged wild type human EGFR using poly (Glu,Tyr) 4:1 as substrate after 1 hr by ELISA
T1 sequence (P00533 whole entry, the tested form may be a part): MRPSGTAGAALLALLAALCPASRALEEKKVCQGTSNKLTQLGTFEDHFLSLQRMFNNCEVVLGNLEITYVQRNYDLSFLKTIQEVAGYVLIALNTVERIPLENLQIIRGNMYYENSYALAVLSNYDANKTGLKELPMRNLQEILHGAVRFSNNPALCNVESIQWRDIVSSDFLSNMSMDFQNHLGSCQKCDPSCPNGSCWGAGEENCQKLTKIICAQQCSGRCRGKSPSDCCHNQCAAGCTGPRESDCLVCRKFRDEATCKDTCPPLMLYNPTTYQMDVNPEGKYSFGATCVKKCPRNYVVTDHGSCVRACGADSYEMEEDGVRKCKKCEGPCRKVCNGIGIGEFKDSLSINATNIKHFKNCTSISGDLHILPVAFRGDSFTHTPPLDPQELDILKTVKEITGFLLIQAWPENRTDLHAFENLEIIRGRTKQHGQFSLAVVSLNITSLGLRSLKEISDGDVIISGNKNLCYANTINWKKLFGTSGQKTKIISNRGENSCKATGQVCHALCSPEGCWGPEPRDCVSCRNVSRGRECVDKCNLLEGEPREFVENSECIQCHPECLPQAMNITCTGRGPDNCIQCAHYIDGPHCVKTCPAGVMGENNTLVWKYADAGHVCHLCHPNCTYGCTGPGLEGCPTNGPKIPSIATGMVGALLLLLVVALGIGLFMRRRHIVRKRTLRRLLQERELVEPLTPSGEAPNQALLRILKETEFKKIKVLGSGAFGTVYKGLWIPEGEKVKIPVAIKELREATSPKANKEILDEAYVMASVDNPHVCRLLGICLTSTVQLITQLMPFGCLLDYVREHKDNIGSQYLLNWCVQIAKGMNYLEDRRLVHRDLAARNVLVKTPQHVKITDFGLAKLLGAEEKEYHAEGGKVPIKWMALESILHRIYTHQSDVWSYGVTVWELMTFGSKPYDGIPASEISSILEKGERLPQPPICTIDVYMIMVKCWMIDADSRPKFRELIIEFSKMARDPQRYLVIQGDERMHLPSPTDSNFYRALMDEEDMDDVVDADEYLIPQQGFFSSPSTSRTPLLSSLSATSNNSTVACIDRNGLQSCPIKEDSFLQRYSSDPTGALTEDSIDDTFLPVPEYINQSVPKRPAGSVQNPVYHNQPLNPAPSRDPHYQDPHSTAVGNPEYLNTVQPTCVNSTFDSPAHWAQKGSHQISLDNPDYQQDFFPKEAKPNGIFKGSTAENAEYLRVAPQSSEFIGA

[9] = target: Epidermal growth factor receptor (Homo sapiens, UniProt P00533, L858R/T790M); assay: Inhibition of N-terminal 6His/TEV protease cleavage site-tagged human EGFR L858R/T790M double mutant (696 to 1022 residues) using poly (Glu,Tyr) 4:1 as substrate after 1 hr by ELISA
Epidermal growth factor receptor (Homo sapiens, UniProt P00533, L858R/T790M), sequence (P00533 25-1210 T790M/L858R limits assumed): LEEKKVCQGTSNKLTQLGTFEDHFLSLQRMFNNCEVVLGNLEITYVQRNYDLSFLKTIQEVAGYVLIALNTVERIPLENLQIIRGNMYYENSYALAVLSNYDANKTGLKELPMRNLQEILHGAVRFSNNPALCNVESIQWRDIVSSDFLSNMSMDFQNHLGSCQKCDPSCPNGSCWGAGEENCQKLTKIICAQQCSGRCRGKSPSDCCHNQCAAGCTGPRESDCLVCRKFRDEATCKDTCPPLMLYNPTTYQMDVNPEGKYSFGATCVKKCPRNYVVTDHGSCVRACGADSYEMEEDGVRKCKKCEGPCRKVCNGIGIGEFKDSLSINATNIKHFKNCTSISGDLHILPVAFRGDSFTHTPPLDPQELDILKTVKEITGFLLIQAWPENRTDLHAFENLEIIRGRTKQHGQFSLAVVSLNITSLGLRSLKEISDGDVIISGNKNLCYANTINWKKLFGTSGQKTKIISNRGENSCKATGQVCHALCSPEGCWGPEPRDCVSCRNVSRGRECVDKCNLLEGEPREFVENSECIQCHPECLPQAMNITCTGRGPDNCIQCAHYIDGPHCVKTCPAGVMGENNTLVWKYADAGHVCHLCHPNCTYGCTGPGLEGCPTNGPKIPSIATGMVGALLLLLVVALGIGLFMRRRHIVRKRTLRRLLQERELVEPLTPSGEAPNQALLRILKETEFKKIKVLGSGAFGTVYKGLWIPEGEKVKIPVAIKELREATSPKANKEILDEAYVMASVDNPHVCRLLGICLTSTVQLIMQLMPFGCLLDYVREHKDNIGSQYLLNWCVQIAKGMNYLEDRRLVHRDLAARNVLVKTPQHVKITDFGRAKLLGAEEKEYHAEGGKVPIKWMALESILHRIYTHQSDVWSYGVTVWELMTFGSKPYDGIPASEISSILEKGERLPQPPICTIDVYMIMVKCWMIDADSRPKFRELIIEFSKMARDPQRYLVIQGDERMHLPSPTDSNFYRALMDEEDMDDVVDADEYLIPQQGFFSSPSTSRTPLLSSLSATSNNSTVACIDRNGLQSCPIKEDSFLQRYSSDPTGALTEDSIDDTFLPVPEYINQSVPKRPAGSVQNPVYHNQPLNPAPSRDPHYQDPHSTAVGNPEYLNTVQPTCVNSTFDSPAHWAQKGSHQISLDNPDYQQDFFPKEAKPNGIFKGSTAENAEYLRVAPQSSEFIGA

Rattus norvegicus [10] = assay: as §3; type: ADME, organism-based; conditions: in vivo; summary of the method: as §2
Rattus norvegicus [11] = assay: as §4; type: ADME, organism-based; set-up: dose 5 mg/kg, time infinity, route intravenous; conditions: in vivo; summary of the method: as §2
[12] = target: T1, Epidermal growth factor receptor; assay: Inhibition of EGF-stimulated wild type EGFR phosphorylation in human A431 cells at 3 to 300 nM preincubated for 4 hrs followed by EGF stimulation measured after 10 mins by Western blot analysis; conditions: a431, 10 min, 0.3 µM
[13] = target: T1, Epidermal growth factor receptor; assay: Inhibition of EGF-stimulated wild type EGFR in human A431 cells assessed as decrease in ERK phosphorylation at 3 to 300 nM preincubated for 4 hrs followed by EGF stimulation measured after 10 mins by Western blot analysis; conditions: a431, 10 min, 0.3 µM

C=CC(=O)N1CC[C@@H](n2c(=O)cc(C)c3cnc(Nc4ccc(N5CCN(C)CC5)cc4OC)nc32)C1
IC50 (NCI-H1975): 5200 nM
IC50 (A-431): > 10000 nM

C=CC(=O)Nc1cc(-n2c(=O)cc(C)c3cnc(Nc4ccc(N5CCN(C)CC5)cc4OC)nc32)cc(C(F)(F)F)c1.CS(=O)(=O)O
Cmax [1]: 2460 ng/mL
clearance [2]: 102 mL/min/kg
Cmax [3]: 161 ng/mL
bioavailability [4]: 16.1%
AUC(0-inf) [5]: 671 ng·h/mL
Tmax [6]: 2 h
AUC(0-inf) [7]: 831 ng·h/mL

C=CC(=O)Nc1cc(-n2c(=O)cc(C)c3cnc(Nc4ccc(N5CC(C)N(C)C(C)C5)cc4OC)nc32)cc(C(F)(F)F)c1 (centres undefined)
IC50 [8]: 97 nM
IC50 (NCI-H1975): 30 nM
IC50 [9]: 3.3 nM
IC50 (A-431): 1130 nM

C=CC(=O)Nc1cc(-n2c(=O)cc(C)c3cnc(Nc4ccc(N5CCN(C)C(C)C5)cc4OC)nc32)cc(C(F)(F)F)c1.CS(=O)(=O)O (centres undefined)
Cmax [1]: 259 ng/mL
CL(app) (Rattus norvegicus [10]): 37.5 mL/min/kg
Cmax [3]: 21.4 ng/mL
bioavailability [4]: 5.58%
AUC(0-inf) [5]: 111 ng·h/mL
Tmax [6]: 1.67 h
AUC (Rattus norvegicus [11]): 398.48 ng·h/mL

C=CC(=O)Nc1cc(-n2c(=O)cc(C)c3cnc(Nc4ccc(N5CCN(C)CC5)cc4OC)nc32)ccc1C
IC50 [8]: 36.9 nM
IC50 (NCI-H1975): 81 nM
IC50 [9]: 2.3 nM
IC50 (A-431): 3620 nM

C=CC(=O)Nc1cc(-n2c(=O)cc(C)c3cnc(Nc4ccc(N5CCN(C)C(C)C5)cc4OC)nc32)cc(C(F)(F)F)c1 (centres undefined)
IC50 [8]: 66 nM
IC50 (NCI-H1975): 12 nM
IC50 [9]: 1.6 nM
IC50 (A-431): 1710 nM

C=CC(=O)Nc1cc(C)cc(-n2c(=O)cc(C)c3cnc(Nc4ccc(N5CCN(C)CC5)cc4OC)nc32)c1
IC50 [8]: 208 nM
IC50 (NCI-H1975): 6 nM
IC50 [9]: 1.8 nM
IC50 (A-431): 3250 nM

C=CC(=O)Nc1cccc(-n2c(=O)cc(C)c3cnc(Nc4cnn(C5CCN(C)CC5)c4)nc32)c1
IC50 [8]: 166 nM
IC50 (NCI-H1975): 14 nM
IC50 [9]: 1.8 nM
IC50 (A-431): 3520 nM

C=CC(=O)Nc1cccc(-n2c(=O)cc(C)c3cnc(Nc4ccc(N5CCN(C)C(C)C5)cc4OC)nc32)c1 (centres undefined)
IC50 [8]: 169 nM
IC50 (NCI-H1975): 18 nM
IC50 [9]: 1.2 nM
IC50 (A-431): 706 nM

C=CC(=O)Nc1cccc(-n2c(=O)cc(C)c3cnc(Nc4ccc(N5CC(C)N(C)C(C)C5)cc4OC)nc32)c1 (centres undefined)
IC50 (NCI-H1975): 4 nM
IC50 (A-431): 1670 nM

C=CC(=O)Nc1cccc(-n2c(=O)cc(C)c3cnc(Nc4nc5c(s4)CN(C)CC5)nc32)c1
IC50 [8]: 550 nM
IC50 (NCI-H1975): 8 nM
IC50 [9]: 2.5 nM
IC50 (A-431): 2700 nM

C=CC(=O)Nc1cc(F)cc(-n2c(=O)cc(C)c3cnc(Nc4ccc(N5CCN(C)CC5)cc4OC)nc32)c1
IC50 [8]: 26 nM
IC50 (NCI-H1975): 0.1 nM
IC50 [9]: 0.8 nM
IC50 (A-431): 817 nM

C=CC(=O)Nc1cc(C(C)C)cc(-n2c(=O)cc(C)c3cnc(Nc4ccc(N5CCN(C)CC5)cc4OC)nc32)c1
IC50 [8]: 24 nM
IC50 (NCI-H1975): 120 nM
IC50 [9]: 2.4 nM
IC50 (A-431): 1440 nM

C=CC(=O)Nc1cccc(Nc2nc(Nc3ccc(N4CCN(C(C)=O)CC4)cc3OC)ncc2C(F)(F)F)c1 [ROCILETINIB]
IC50 (NCI-H1975): 42 nM
IC50 (A-431): 1540 nM

C=CC(=O)N1CCC(n2c(=O)cc(C)c3cnc(Nc4ccc(N5CCN(C)CC5)cc4OC)nc32)CC1
IC50 [8]: > 1000 nM
IC50 (NCI-H1975): 2240 nM
IC50 [9]: > 1000 nM
IC50 (A-431): > 10000 nM

C=CC(=O)Nc1cccc(-n2c(=O)cc(C)c3cnc(Nc4ccc(N5CCN(C)CC5)cc4OC)nc32)c1
IC50 [8]: 330 nM
IC50 (NCI-H1975): 2 nM
IC50 (A-431): 1400 nM

C=CC(=O)Nc1cccc(-n2c(=O)cc(C)c3cnc(Nc4ccc(N5CCN(C)CC5)cc4OC)nc32)c1.CS(=O)(=O)O
Cmax [1]: 1370 ng/mL
clearance [2]: 190 mL/min/kg
Cmax [3]: 83.1 ng/mL
bioavailability [4]: 10.8%
AUC(0-inf) [5]: 243 ng·h/mL
Tmax [6]: 1.56 h
AUC(0-inf) [7]: 450 ng·h/mL

C=CC(=O)Nc1cc(-n2c(=O)cc(C)c3cnc(Nc4ccc(N5CCN(C)CC5)cc4OC)nc32)cc(C(C)(C)C)c1
IC50 [8]: > 1000 nM
IC50 (NCI-H1975): 197 nM
IC50 [9]: 17.7 nM
IC50 (A-431): 660 nM

C=CC(=O)Nc1cc(-n2c(=O)cc(C)c3cnc(Nc4ccc(N5CCN(C)CC5)cc4OC)nc32)cc(C(F)(F)F)c1
IC50 [8]: 182 nM
IC50 (NCI-H1975): 40 nM
inhibition (INH) [12]: Not Active
IC50 [9]: 2 nM
IC50 (A-431): 1390 nM
inhibition (INH) [13]: Not Active

C=CC(=O)Nc1cc(CC)cc(-n2c(=O)cc(C)c3cnc(Nc4ccc(N5CCN(C)CC5)cc4OC)nc32)c1
IC50 [8]: 472 nM
IC50 (NCI-H1975): 142 nM
IC50 [9]: 3.4 nM
IC50 (A-431): 1050 nM

C=CC(=O)Nc1cccc(-n2c(=O)cc(C)c3cnc(Nc4ccc(N5CCN(C)C(C)C5)cc4OC)nc32)c1.CS(=O)(=O)O (centres undefined)
Cmax [1]: 1330 ng/mL
clearance [2]: 197 mL/min/kg
Cmax [3]: 155 ng/mL
bioavailability [4]: 24.3%
AUC(0-inf) [5]: 526 ng·h/mL
Tmax [6]: 1.67 h
AUC(0-inf) [7]: 433 ng·h/mL

C=CC(=O)Nc1cc(Cl)cc(-n2c(=O)cc(C)c3cnc(Nc4ccc(N5CCN(C)CC5)cc4OC)nc32)c1
IC50 [8]: 33.1 nM
IC50 (NCI-H1975): 7 nM
IC50 [9]: 0.6 nM
IC50 (A-431): 1430 nM

C=CC(=O)Nc1cccc(-n2c(=O)cc(C)c3cnc(Nc4ccc(N5CC(C)N(C)C(C)C5)cc4OC)nc32)c1.CS(=O)(=O)O (centres undefined)
Cmax [1]: 772 ng/mL
clearance [2]: 135 mL/min/kg
Cmax [3]: 64.4 ng/mL
bioavailability [4]: 13.3%
AUC(0-inf) [5]: 613 ng·h/mL
Tmax [6]: 4 h
AUC(0-inf) [7]: 622 ng·h/mL

C=CC(=O)Nc1cccc(-n2c(=O)cc(C)c3cnc(Nc4ccc(N5CCN(C)CC5)nc4)nc32)c1
IC50 [8]: 46.8 nM
IC50 (NCI-H1975): 64 nM
IC50 [9]: 1.4 nM
IC50 (A-431): 2380 nM

C=CC(=O)N1CC[C@H](n2c(=O)cc(C)c3cnc(Nc4ccc(N5CCN(C)CC5)cc4OC)nc32)C1
IC50 (NCI-H1975): 762 nM
IC50 (A-431): > 10000 nM

C=CC(=O)Nc1cc(-n2c(=O)cc(C)c3cnc(Nc4ccc(N5CC(C)N(C)C(C)C5)cc4OC)nc32)cc(C(F)(F)F)c1.CS(=O)(=O)O (centres undefined)
Cmax [1]: 592 ng/mL
clearance [2]: 205 mL/min/kg
Cmax [3]: 17.4 ng/mL
bioavailability [4]: 4.38%
AUC(0-inf) [5]: 89.7 ng·h/mL
Tmax [6]: 6 h
AUC(0-inf) [7]: 410 ng·h/mL

C=CC(=O)Nc1cccc(-n2c(=O)cc(C)c3cnc(Nc4cnn(CCN(C)C)c4)nc32)c1
IC50 [8]: 445 nM
IC50 (NCI-H1975): 289 nM
IC50 [9]: 4.2 nM
IC50 (A-431): 4000 nM

C=CC(=O)Nc1cc(Br)cc(-n2c(=O)cc(C)c3cnc(Nc4ccc(N5CCN(C)CC5)cc4OC)nc32)c1
IC50 [8]: 57 nM
IC50 (NCI-H1975): 4 nM
IC50 [9]: 1.8 nM
IC50 (A-431): 1150 nM

C=CC(=O)N1CCC(Cn2c(=O)cc(C)c3cnc(Nc4ccc(N5CCN(C)CC5)cc4OC)nc32)C1 (racemic)
IC50 [8]: > 1000 nM
IC50 (NCI-H1975): 305 nM
IC50 [9]: 63.8 nM
IC50 (A-431): > 10000 nM
